According to ChEMBL document CHEMBL1133503 (J Med Chem, 2000):

Legend:
[1] = Concentration required to reduce cell survival to 10% of controls using V-79 cells in the clonogenic assay, in aerobic conditions; type: functional; conditions: Cricetulus griseus, V79
Method in brief: (§1)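 V-79 cells (500 000 per bottle) grown 20 h in MEM with 10% FBS. Hypoxic set gassed 2 h at 37 °C with humidified 95% N2/5% CO2. Drug in ethanol/water or DMF injected through septa. Exposure 3 h under air or hypoxia. Cells trypsinised, counted by trypan blue, 500 plated in triplicate for 6–8 days. Colonies stained with crystal violet, survival relative to solvent control.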

[2] = Hypoxic selectivity expressed as the ratio of IC50 values in air and nitrogen; type: functional
[3] = Concentration required to reduce cell survival to 10% of controls using V-79 cells in the clonogenic assay, in anaerobic conditions (hypoxic conditions); type: functional; conditions: Cricetulus griseus, V79; method in brief: as §1
[4] = Concentration of drug required to reduce V-79 cell survival to 50% of controls in a SRB assay; type: functional, cell-based; conditions: Cricetulus griseus, V79
Method in brief: (§2)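 V-79 cells (about 7 × 10³ per 100 μL) preincubated 24 h, then exposed to drug for 3 h under oxic conditions. Washed 5× with HBSS and grown 48 h more. Fixed with TCA and stained with SRB. Bound dye dissolved in 10 mM Tris, spotted on TLC and read by video densitometry. IC50 is the mean of triplicates in one experiment. Ratio is IC50 of sulfide over sulfoxide or sulfone.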

[5] = Relative cytotoxicity is expressed as the ratio of the IC50 values of the corresponding sulfide to sulfoxide or to sulfone; type: functional, Cricetulus griseus; method in brief: as §2
[6] = Hypoxia-selective cytotoxicity required to reduce cell survival to 10% of controls using V-79 cells in the clonogenic assay, with N2; type: functional; conditions: Cricetulus griseus, V79; method in brief: as §1
[7] = Hypoxia-selective cytotoxicity required to reduce cell survival to 10% of controls using V-79 cells in the clonogenic assay, with air; type: functional; conditions: Cricetulus griseus, V79; method in brief: as §1
Rattus norvegicus [8] = organism: Rattus norvegicus; assay: Bioreduction experiment was conducted by incubation of the sulfoxides with rat liver S-9 fractions in anaerobic conditions (N2, without cofactors); type: functional; parameters: concentration or dose not given beside the values
Method in brief: (§3)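 Rat liver S-9 fraction incubated with sulfoxide at 37 °C for 30 min with shaking. Aerobic vials were left open to air. Anaerobic vials were purged with N2 for 10 min before the compound was injected. Cofactor was NADPH, benzaldehyde, 2-hydroxypyrimidine or acetaldehyde, or none. Controls were boiled S-9 and S-9 without cofactors. For menadione, S-9 was preincubated aerobically with 1 equiv for 30 min, then benzaldehyde was added. Sulfide or sulfone was measured by HPLC or TLC densitometry.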

Rattus norvegicus [9] = organism: Rattus norvegicus; assay: Reduction potential (SCE) determined by differential pulse polarography of the sulfoxides […]; type: functional
Rattus norvegicus [10] = organism: Rattus norvegicus; assay: Bioreduction experiment was conducted by incubation of the sulfoxides with rat liver S-9 fractions in anaerobic conditions (N2 2-hydroxypyrimidine); type: functional; method in brief: as §3
Rattus norvegicus [11] = organism: Rattus norvegicus; assay: Bioreduction experiment was conducted by incubation of the sulfoxides with rat liver S-9 fractions in anaerobic conditions (N2, benzaldehyde); type: functional; parameters: concentration or dose not given beside the values; method in brief: as §3
Rattus norvegicus [12] = organism: Rattus norvegicus; assay: Bioreduction experiment was conducted by incubation of the sulfoxides with rat liver S-9 fractions in anaerobic conditions (N2); type: functional; method in brief: as §3
Rattus norvegicus [13] = organism: Rattus norvegicus; assay: Bioreduction experiment was conducted by incubation of the sulfoxides with rat liver S-9 fractions in anaerobic conditions(N2, without cofactors); type: functional; method in brief: as §3
Rattus norvegicus [14] = organism: Rattus norvegicus; assay: Bioreduction experiment was conducted by incubation of the sulfoxides with rat liver S-9 fractions in anaerobic conditions(N2, benzaldehyde); type: functional; method in brief: as §3
Rattus norvegicus [15] = organism: Rattus norvegicus; assay: Bioreduction experiment was conducted by incubation of the sulfoxides with rat liver S-9 fractions in anaerobic conditions N2); type: functional; method in brief: as §3
Rattus norvegicus [16] = organism: Rattus norvegicus; assay: Bioreduction experiment was conducted by incubation of the sulfoxides with rat liver S-9 fractions in aerobic conditions (N2, 2-hydroxypyrimidine); type: functional; method in brief: as §3
Rattus norvegicus [17] = organism: Rattus norvegicus; assay: Bioreduction experiment was conducted by incubation of the sulfoxides with rat liver S-9 fractions in aerobic conditions (N2, NADPH); type: functional; method in brief: as §3
Rattus norvegicus [18] = organism: Rattus norvegicus; assay: Bioreduction experiment was conducted by incubation of the sulfoxides with rat liver S-9 fractions in aerobic conditions (N2, acetaldehyde); type: functional; method in brief: as §3
Rattus norvegicus [19] = organism: Rattus norvegicus; assay: Bioreduction experiment was conducted by incubation of the sulfoxides with rat liver S-9 fractions in aerobic conditions (N2, menadione); type: functional; method in brief: as §3
Rattus norvegicus [20] = organism: Rattus norvegicus; assay: Bioreduction experiment was conducted by incubation of the sulfoxides with rat liver S-9 fractions in aerobic conditions (air, NADPH); type: functional; method in brief: as §3
Rattus norvegicus [21] = organism: Rattus norvegicus; assay: Bioreduction experiment was conducted by incubation of the sulfoxides with rat liver S-9 fractions in aerobic conditions (air, benzaldehyde); type: functional; method in brief: as §3
Rattus norvegicus [22] = organism: Rattus norvegicus; assay: Bioreduction experiment was conducted by incubation of the sulfoxides with rat liver S-9 fractions in aerobic conditions (air, control); type: functional; method in brief: as §3
Rattus norvegicus [23] = organism: Rattus norvegicus; assay: Bioreduction experiment was conducted by incubation of the sulfoxides with rat liver S-9 fractions in aerobic conditions (air, without cofactors); type: functional; method in brief: as §3

## [O-][S+](c1ccccc1)c1ccc(N(CCCl)CCCl)cc1 (centres undefined)
[1]
  IC90: 2010 µM
[2]
  Selectivity: 11
[3]
  IC90: 189 µM

## O=[N+]([O-])c1ccc(S(=O)(=O)c2ccc(N(CCCl)CCCl)cc2)cc1
[4]
  IC50: 26.7 µM
[5]
  Cytotoxicity: 0.08

## O=[N+]([O-])c1ccc([S+]([O-])c2ccc(N(CCCl)CCCl)cc2)cc1 (centres undefined)
[4]
  IC50: 21.9 µM
[6]
  IC90: 182 µM
[7]
  IC90: 3680 µM
[5]
  Cytotoxicity: 0.1
[2]
  Selectivity: 20

## Cl.ClCCN(CCCl)c1ccc(Sc2ccc(Nc3c4ccccc4nc4ccccc34)cc2)cc1
[4]
  IC50: 1.93 µM
[5]
  Cytotoxicity: 1

## [O-][s+]1c2ccc(N(CCCl)CCCl)cc2c2cc(N(CCCl)CCCl)ccc21
[1]
  IC90: 4670 µM
Rattus norvegicus [8]
  Bioreduction: 0.6%
[2]
  Selectivity: 3
Rattus norvegicus [9]
  E: 1.96 -V
Rattus norvegicus [10]
  Bioreduction: 0.33%
Rattus norvegicus [11]
  Bioreduction: 0.6%
Rattus norvegicus [12]
  Bioreduction: 0%
[3]
  IC90: 1520 µM

## Nc1ccc(Sc2ccc(N(CCCl)CCCl)cc2)cc1
[4]
  IC50: 2.49 µM
[5]
  Cytotoxicity: 1

## [O-][s+]1c2ccccc2c2cc(N(CCCl)CCCl)ccc21 (centres undefined)
[1]
  IC90: 210 µM
[2]
  Selectivity: 1.3
Rattus norvegicus [9]
  E: 2.03 -V
Rattus norvegicus [10]
  Bioreduction: 2.02%
Rattus norvegicus [12]
  Bioreduction: 0%
Rattus norvegicus [13]
  Bioreduction: 0.46%
Rattus norvegicus [14]
  Bioreduction: 1.68%
[3]
  IC90: 161 µM

## Cl.O=S(=O)(c1ccc(Nc2c3ccccc3nc3ccccc23)cc1)c1ccc(N(CCCl)CCCl)cc1
[4]
  IC50: 22.2 µM
[5]
  Cytotoxicity: 0.09

## [O-][S+](c1ccccc1)c1ccccc1 [(PHENYLSULFINYL)BENZENE]
Rattus norvegicus [8]
  Bioreduction: 0%
Rattus norvegicus [15]
  Bioreduction: 0%
Rattus norvegicus [9]
  E: 2.3 -V
Rattus norvegicus [16]
  Bioreduction: 17.4%
Rattus norvegicus [17]
  Bioreduction: 0%
Rattus norvegicus [18]
  Bioreduction: 6%
Rattus norvegicus [19]
  Bioreduction: 0%
Rattus norvegicus [20]
  Bioreduction: 11.6 nmol/mg
Rattus norvegicus [21]
  Bioreduction: 0%
Rattus norvegicus [22]
  Bioreduction: 0%
Rattus norvegicus [23]
  Bioreduction: 0%
Rattus norvegicus [11]
  Bioreduction: 18%
